PAFAH2 FP inh: PAFAH2 (human) inhibition. recombinant PAFAH2, FP-rhodamine activity probe, fluorescence polarization. inhibition, % at 3.39 µM. 340,000 compounds, 0.99% hits. AID 492956. Q99487;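 active = inhibition above the mean over all tested compounds plus 3 SD, cut at about 30% in these data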;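 also: inhibitors block probe labeling of enzyme so polarization drops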
HTRA1 inh: HTRA1 (human) protease inhibition | Q92743 | recombinant HTRA1, FP-rhodamine activity-based probe, fluorescence polarization | inhibition, % at 5.96 µM | 340,000 compounds, 0.5% hits | AID 504803; in the data active = inhibition above about 36%
Target sequence (Q92743 whole entry, looked up): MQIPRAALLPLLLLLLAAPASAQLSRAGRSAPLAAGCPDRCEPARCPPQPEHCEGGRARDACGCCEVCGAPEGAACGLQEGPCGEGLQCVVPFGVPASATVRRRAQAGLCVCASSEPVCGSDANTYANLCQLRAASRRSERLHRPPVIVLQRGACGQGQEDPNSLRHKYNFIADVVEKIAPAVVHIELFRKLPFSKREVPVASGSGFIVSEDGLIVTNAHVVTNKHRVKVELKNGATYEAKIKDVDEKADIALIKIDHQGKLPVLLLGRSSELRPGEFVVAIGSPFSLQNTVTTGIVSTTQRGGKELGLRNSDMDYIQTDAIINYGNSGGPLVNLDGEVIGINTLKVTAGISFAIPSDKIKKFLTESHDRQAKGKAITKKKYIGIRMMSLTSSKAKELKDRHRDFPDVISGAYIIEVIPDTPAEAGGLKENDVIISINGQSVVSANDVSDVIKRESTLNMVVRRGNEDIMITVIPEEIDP
PAFAH1B2 inh: inhibitors of human PAFAH1B2 | P68402 | recombinant PAFAH1B2, FP-rhodamine activity probe, fluorescence polarization | inhibition, % at 3.39 µM | 340,000 compounds, 1.2% hits | AID 492953;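 active = inhibition above the mean of all tested compounds plus 3 SD, cut at about 24% in these data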
pPAFAH FP inh: pPAFAH (human) enzyme inhibition | recombinant pPAFAH, FP-rhodamine probe fluorescence polarization | Q13093 | AID 463082 | inhibition, % at 3.39 µM | 330,000 compounds, 1.5% hits;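 active = inhibition above the mean inhibition across the screen plus 3 SD, cut at about 25% in these data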;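 also: inhibitors block binding of the rhodamine activity-based probe so polarization drops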
PAFAH1B3 FP inh: inhibitors of human PAFAH1B3; Q15102; recombinant PAFAH1B3, FP-rhodamine probe, fluorescence polarization; inhibition, % at 3.39 µM; 340,000 compounds, 0.28% hits; AID 492972;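 active = inhibition above the screen-wide average of all tested compounds plus 3 SD, cut at about 25% in these data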
mABHD4 FP: ABHD4 (mouse) inhibition, primary FP screen; Q8VD66; purified mABHD4, FP-Rh probe fluorescence polarization; inhibition, % at 8.92 µM; 370,000 compounds, 0.54% hits; AID 720543;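 active = inhibition exceeding the mean over every tested compound plus 3 SD, cut at about 30% in these data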
Target sequence (Q8VD66 whole entry, looked up): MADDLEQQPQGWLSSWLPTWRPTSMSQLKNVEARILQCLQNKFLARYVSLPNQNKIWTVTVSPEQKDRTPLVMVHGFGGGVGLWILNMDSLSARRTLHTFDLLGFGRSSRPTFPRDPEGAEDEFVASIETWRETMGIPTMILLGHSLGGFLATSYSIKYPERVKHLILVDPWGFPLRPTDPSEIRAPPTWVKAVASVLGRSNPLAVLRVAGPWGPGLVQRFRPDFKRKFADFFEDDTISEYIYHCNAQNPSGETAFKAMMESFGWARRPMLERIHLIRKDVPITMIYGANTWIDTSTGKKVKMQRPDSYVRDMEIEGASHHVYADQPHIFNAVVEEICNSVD
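Test system: mouse ABHD4 enzyme, wild type. Reagent: FP-Rh fluorescent activity-based probe, added after compound pre-incubation. Timing: pre-incubation 45 min, probe exposure 60 min, at 25 °C. Technique: FP readout, ex 525 nm / em 598 nm. Benchmarks: high control S159A mutant with DMSO, low control median of compound wells.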
pPAFAH confirm: confirmation of human plasma PAF acetylhydrolase (pPAFAH) inhibitors | inhibition, % at 3.39 µM | AID 463230 | recombinant pPAFAH, FP-Rh probe fluorescence polarization | shares compounds with pPAFAH FP inh | 2,300 compounds, 72% hits;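 active = mean inhibition of the triplicate above the hit cutoff set for the earlier primary screen, cut at about 25% in these data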
HTRA1 inh conf: confirmation of human HTRA1 inhibitors; shares compounds with HTRA1 inh; recombinant HTRA1, FP-rhodamine activity-based probe, fluorescence polarization; inhibition, % at 5.96 µM; 1,600 compounds, 66% hits;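 active = mean inhibition over three repeats above a set limit taken from the earlier primary screen, cut at about 37% in these data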;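 also: inhibitors block probe binding so polarization drops and inhibition rises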
ABHD4 confirm: ABHD4 (mouse) inhibition, FP confirmation | shares compounds with mABHD4 FP | purified mABHD4, FP-Rh probe fluorescence polarization | inhibition, % at 8.92 µM | 1,800 compounds, 55% hits;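 active = mean inhibition across replicates above the hit cutoff set in the primary screen, cut at about 30% in these data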
Of the large screens only hits and unclear results are named; the others gave an inactive call (follow-up assays come after a bar, where shown). A selection: hits, their analogues and other compounds. The true share with any hit is near 2.8%.

COc1ccc(Br)cc1CNc1ccc(O)cc1	HTRA1 inh 73.7, pPAFAH FP inh 37.0, mABHD4 FP 65.1 | pPAFAH confirm inactive | HTRA1 inh conf inactive | ABHD4 confirm 30.2
CN1C(=O)c2cc(NS(C)(=O)=O)ccc2OC[C@H]2O[C@@H](CC(=O)NCc3ccc(-c4ccccc4)cc3)CC[C@@H]21	none (no result: PAFAH2 FP inh, HTRA1 inh, PAFAH1B2 inh, pPAFAH FP inh, PAFAH1B3 FP inh)
NN1C(=O)/C(=C\c2ccco2)SC1=S	pPAFAH FP inh 41.6, mABHD4 FP 41.5 (no result: PAFAH2 FP inh, HTRA1 inh, PAFAH1B2 inh, PAFAH1B3 FP inh) | pPAFAH confirm inactive | ABHD4 confirm inactive
Cn1c(=O)cc2c3c(c(N4CCCCC4)ccc31)C(=O)c1ccccc1-2	pPAFAH FP inh 54.5, mABHD4 FP 103.6 (no result: PAFAH2 FP inh, HTRA1 inh, PAFAH1B2 inh, PAFAH1B3 FP inh) | pPAFAH confirm 28.3 | ABHD4 confirm 100.3
Cc1cccc(C)c1NC(=O)Cn1nnc(-c2ccncc2)n1	none (no result: PAFAH2 FP inh, HTRA1 inh, PAFAH1B2 inh, pPAFAH FP inh, PAFAH1B3 FP inh)
COc1cc(CNc2ccc(O)cc2)cc(Br)c1OCc1ccccc1	HTRA1 inh 57.2, pPAFAH FP inh 34.9, mABHD4 FP 52.4 | pPAFAH confirm inactive | HTRA1 inh conf inactive | ABHD4 confirm inactive
O=c1ccc2c(-c3ccccc3)c3ccc(O)cc3oc-2c1	PAFAH2 FP inh 60.2, HTRA1 inh 60.3, PAFAH1B2 inh 46.7, pPAFAH FP inh 52.6, PAFAH1B3 FP inh 39.4, mABHD4 FP 43.0 | pPAFAH confirm 46.7 | HTRA1 inh conf 61.3 | ABHD4 confirm 81.3
N#CCC(=O)Nc1ccc(C(=O)OCC(=O)Nc2ccccc2Sc2ccccc2)cc1	pPAFAH FP inh 71.2, mABHD4 FP 52.3 (no result: PAFAH2 FP inh, HTRA1 inh, PAFAH1B2 inh, PAFAH1B3 FP inh) | pPAFAH confirm inactive | ABHD4 confirm inactive
O=C(NNC(=O)C1CCCCC1)c1ccco1	none
Cc1cc2nc3c(=O)[nH]c(=S)[nH]c3nc2cc1NC(=O)C(F)(F)F	HTRA1 inh 45.7, pPAFAH FP inh 78.8, mABHD4 FP 65.1 | pPAFAH confirm inactive | HTRA1 inh conf inactive | ABHD4 confirm inactive
CCOc1ccccc1C(=O)NCC(=O)OCc1csc(CC(=O)Nc2ccc(C)cc2)n1	pPAFAH FP inh 36.7, mABHD4 FP 36.3 | pPAFAH confirm inactive | ABHD4 confirm inactive
Cc1cc(/C=C2\SC(=S)NC2=O)c(C)n1-c1ccc(O)cc1	pPAFAH FP inh 35.2, mABHD4 FP 35.4 | pPAFAH confirm 45.3 | ABHD4 confirm 43.7
Nc1ccc(Nc2ccccc2)c(S(=O)(=O)O)c1	HTRA1 inh 57.6, pPAFAH FP inh 60.2, mABHD4 FP 63.0 | pPAFAH confirm inactive | HTRA1 inh conf inactive | ABHD4 confirm 43.9
Cc1ccc(Nc2ccc(N)cc2S(=O)(=O)O)cc1	HTRA1 inh 80.1, pPAFAH FP inh 49.9, mABHD4 FP 65.0 | pPAFAH confirm inactive | HTRA1 inh conf inactive | ABHD4 confirm inactive
CCCn1nc([N+](=O)[O-])c(C(C#N)c2nc3ccccc3o2)c(Cl)c1=O (stereo unspecified)	PAFAH2 FP inh 46.1, HTRA1 inh 68.6, PAFAH1B2 inh 39.5, pPAFAH FP inh 68.7, PAFAH1B3 FP inh 28.1, mABHD4 FP 79.9 | pPAFAH confirm 58.0 | HTRA1 inh conf 82.7 | ABHD4 confirm 94.6
CC(C)c1ccc(C(C)NC(=O)C2CCCC2)cc1 (stereo unspecified)	none
CCc1c(-c2cccc(OC)c2)ncn1CCc1ccccc1OC	none (no result: PAFAH2 FP inh, HTRA1 inh, PAFAH1B2 inh, pPAFAH FP inh, PAFAH1B3 FP inh)
Cc1nc2cc(C(=O)N3CCN(C(=O)C(C)(C)C)CC3)ccc2n1C1CCCC1	none (no result: PAFAH2 FP inh, HTRA1 inh, PAFAH1B2 inh, pPAFAH FP inh, PAFAH1B3 FP inh)
CCCSC1=N/C(=C\C=C\c2ccco2)C(=O)S1	PAFAH2 FP inh 44.5, pPAFAH FP inh 44.6, mABHD4 FP 35.8 | pPAFAH confirm inactive | ABHD4 confirm inactive
CCc1ccccc1NC(=O)c1cc([N+](=O)[O-])ccc1N1CCOCC1	none
CCOc1ccccc1C1C(C#N)=C(N)Oc2cc(N)ccc21 (stereo unspecified)	pPAFAH FP inh 40.5, mABHD4 FP 30.7 | pPAFAH confirm inactive | ABHD4 confirm inactive
Cc1cc(C)cc(NS(=O)(=O)c2ccc(-c3cnc(C4CC4)o3)cc2)c1	none
CC1=NN(c2cccc(C(=O)O)c2)C(=O)/C1=C\C=C\c1ccco1	PAFAH2 FP inh 48.5, pPAFAH FP inh 44.8, mABHD4 FP 40.4 | pPAFAH confirm 32.0 | ABHD4 confirm 56.9
CCCC(=Nc1ccc(N)cc1)C1=C(O)C(C(=O)OC)C(C)(C)CC1=O (stereo unspecified)	HTRA1 inh 60.7, pPAFAH FP inh 40.1, mABHD4 FP 79.3 | pPAFAH confirm inactive | HTRA1 inh conf 59.2 | ABHD4 confirm inactive
CC1CCC/C(=C\Nc2ccc(O)cc2)C1=O (stereo unspecified)	HTRA1 inh 39.3, pPAFAH FP inh 34.5, mABHD4 FP 43.7 | pPAFAH confirm inactive | HTRA1 inh conf inactive | ABHD4 confirm inactive
O=C(c1ccco1)N1CCN(CCCCN2C(=O)c3ccccc3C2=O)CC1	none
COC(=O)[C@]12C[C@H](CC(=O)NCCc3ccccc3OC)C(=O)N(Cc3ccc(Cl)cc3Cl)C1=C[C@H](C1CCCC1)O[C@@H]2C	none (no result: PAFAH2 FP inh, HTRA1 inh, PAFAH1B2 inh, pPAFAH FP inh, PAFAH1B3 FP inh)
CCN(CC)c1ccc(/C=N/N(c2ccccc2)c2ccccc2)c(O)c1	none
CCOC(=O)[C@@]12CCCC=C1N(CCc1ccc(Cl)cc1)C(=O)[C@H]2CC(=O)N1CCC(c2ccccc2)CC1	none (no result: PAFAH2 FP inh, HTRA1 inh, PAFAH1B2 inh, pPAFAH FP inh, PAFAH1B3 FP inh)
COc1ccccc1-c1n[nH]c(=S)n1N	none
NC(=O)c1ccc[n+](CC(=O)c2ccc(Br)cc2)c1	none
O=C(CCCN1C(=O)/C(=C\c2ccco2)SC1=S)Nc1ccc(O)cc1C(=O)O	PAFAH2 FP inh 38.7, pPAFAH FP inh 68.1, mABHD4 FP 46.2 | pPAFAH confirm inactive | ABHD4 confirm inactive
CCn1nc([N+](=O)[O-])c(C(C#N)c2nc3cc(C(F)(F)F)ccc3s2)c(Cl)c1=O (stereo unspecified)	PAFAH2 FP inh 41.5, HTRA1 inh 79.4, PAFAH1B2 inh 30.9, pPAFAH FP inh 79.6, mABHD4 FP 85.1 | pPAFAH confirm 69.7 | HTRA1 inh conf 76.3 | ABHD4 confirm 101.0
COCCN=C1Sc2nc3cc(C)c(C)cc3cc2CN1Cc1cccs1	none
Nc1ncc(Br)cc1S(=O)(=O)NCCC(=O)Nc1cccc(Cl)c1	none
O=C(/C=C/c1ccco1)NC(=S)Nc1ccc(N2CCCC2)cc1	pPAFAH FP inh 47.0, mABHD4 FP 37.3 | pPAFAH confirm inactive | ABHD4 confirm inactive
CCCCCCCCCCCCCCCC[n+]1cccc2ccccc21	HTRA1 inh 64.0, pPAFAH FP inh 56.5, mABHD4 FP 37.3 | pPAFAH confirm 32.6 | HTRA1 inh conf 71.0 | ABHD4 confirm 53.6
